In paper PMC5587398 (Journal of pharmaceutical and biomedical analysis, 2017):

Legend:
[1] = Pharmacokinetic study in mice after single oral dose; assay type: in vivo, male C57BL/6 mice
In short: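 Male C57BL/6 mice (~30 g; 12 total, n=4 per time point) got a single 30 mg/kg gavage, 10 mL/kg, in 20 mM citric buffer (pH~3). K2EDTA blood was drawn at 0.167–24 hr and the plasma stored at -80°C. Plasma was precipitated with ACN/MeOH 7/3 containing deuterated IS, then run on HILIC amide +ESI SRM (0.01–25 µM calibration). Non-compartmental parameters were taken from mean concentrations per time point.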

[2] = Pharmacokinetic study in rats after single oral dose; assay type: in vivo, male Sprague-Dawley rats; settings: plasma
In short: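 Male Sprague-Dawley rats (~300 g, n=4) got a single 30 mg/kg oral gavage, 10 mL/kg, in 20 mM citric buffer (pH~3). K2EDTA blood was drawn at 0.167, 0.5, 1, 2, 3, 5, 7 and 24 hr, and plasma was stored at -80°C. Analysis used IS-containing ACN/MeOH precipitation and HILIC-UPLC-MS/MS. Non-compartmental analysis used linear-trapezoidal AUC; t1/2 = 0.693/λ, with λ from ≥3 terminal points.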

[3] = male, C57BL/6, mouse, plasma, po, 30 mg/kg
[4] = male, Sprague-Dawley, rat, po, 30 mg/kg

## NC1=NCCN1CC(=O)O [cyclocreatine, 1-Carboxymethyl-2-iminoimidazolidine]
[1]; male, C57BL/6 (mice), Sprague-Dawley (rats), mouse, plasma, po, 30 mg/kg
  half-life: 7 to 8 h
[1]; [3]
  AUC(0-inf): 84100 ng·h/mL
  Cmax: 5620 ng/mL
  Tmax: 5 h
[1]; rodents (mice and rats), PO administration, summary statement
  absorption after PO administration: well absorbed
[2]; male SD rats (n=4), 30 mg/kg PO single dose, mean ± SD
  t(1/2): 7.9 ± 0.9 h
[2]; [4]
  AUC(0-inf): 91700 ± 18000 ng·h/mL
  Cmax: 13300 ± 2600 ng/mL
  Tmax: 0.58 ± 0.48 h
